Here are results for four compounds from PMC3942533 (Journal of medicinal chemistry, 2013).

Series [1] deals with mouse vas deferens (δ). The series is described as follows: MVD isolated tissue bioassay. The series is classed as biochemical. The following applies: read-out: MVD (δ) IC50; 50% inhibition of muscle contraction, n = 4, ±SEM.
Series [2] relates to guinea pig ileum/longitudinal muscle myenteric plexus (μ). The series is described as follows: GPI isolated tissue bioassay. The class given is biochemical. The following applies: for IC50: read-out: GPI (μ) IC50, 50% inhibition of muscle contraction, n = 4, ±SEM.
A further series concerns mouse hot plate. Kind of series: Hot plate antinociception test. The following applies: mice, icv 0.6 nmol, 30 and 45 min after administration. The series is classed as in vivo. The procedure, abridged:
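Mice received the test compound locally (icv, 0.6 nmol) or systemically (iv, 3000 nmol) and were assessed on the hot plate, with morphine as a reference. Antinociception expressed as % MPE over time and reported as mean ± SEM. Compared with vehicle-treated animals by two-way ANOVA and Bonferroni post hoc tests; significance P < 0.05.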

Series [3] is described as follows: Enzymatic stability in human plasma. The series is classed as in vitro ADME. The following applies: 37 °C, compared with Biphalin. A digest of the protocol:
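Test compound incubated in human plasma at 37 °C, with stability followed as a curve over time. Three independent experiments (n = 3), reported as mean ± SEM. Groups compared by two-way ANOVA with Bonferroni post hoc comparisons.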

In series [4] the test system is mouse vas deferens (δ). The following applies: read-out: MVD (δ) IC50; ±SEM; ref [1b] and [13]; cited from earlier work.
Series [5] relates to guinea pig ileum/longitudinal muscle myenteric plexus (μ). The following applies: read-out: GPI (μ) IC50; ±SEM; ref [1b] and [13]; cited from earlier work.

Structures can show the parent of a compound that is named as a salt. Where two headings read alike, the source gives them in different places. Bounds are passed on as bounds.

On to `C[C@@H](NC(=O)[C@@H](N)Cc1ccc(O)cc1)C(=O)NCC(=O)N[C@H](CC(=O)NNC(=O)C[C@H](Cc1ccccc1)NC(=O)CNC(=O)[C@@H](C)NC(=O)[C@@H](N)Cc1ccc(O)cc1)Cc1ccccc1` [Compound 1, 2 TFA·(Tyr-D-Ala-Gly-hβ^3Phe-NH)2], for which the values for the IC50 (with mouse vas deferens (δ) [1]; in series [2]) were 33 ± 9.4 nM and 50 ± 6.5 nM, respectively. Also, the “MPE (antinociceptive effect)” value in the series with mouse hot plate was 100%. For the same compound, the “enzymatic stability, remaining parent compound versus time” value in series [3] was “increased stability”.

For Biphalin [Bph], the IC50 (in general, the point on the concentration scale where inhibition reaches its midpoint) with mouse vas deferens (δ) [4] is 2.7 ± 1.5 nM; in series [5], 8.8 ± 0.3 nM.

`C[C@@H](NC(=O)C[C@@H](N)Cc1ccc(O)cc1)C(=O)NCC(=O)N[C@@H](Cc1ccccc1)C(=O)NNC(=O)[C@H](Cc1ccccc1)NC(=O)CNC(=O)[C@@H](C)NC(=O)C[C@@H](N)Cc1ccc(O)cc1` [Compound 4, 2 TFA·(hβ^3Tyr-D-Ala-Gly-Phe-NH)2]: the IC50 amounted to 710 ± 97 nM in the series with mouse vas deferens (δ) [1] and 670 ± 139 nM in series [2].

For `C[C@@H](NC(=O)[C@@H](N)Cc1ccc(O)cc1)C(=O)NCCC(=O)N[C@@H](Cc1ccccc1)C(=O)NNC(=O)[C@H](Cc1ccccc1)NC(=O)CCNC(=O)[C@@H](C)NC(=O)[C@@H](N)Cc1ccc(O)cc1` [Compound 2, 2 TFA·(Tyr-D-Ala-βAla-Phe-NH)2], the IC50 in the series with mouse vas deferens (δ) [1] was determined as 1300 ± 221 nM. For the same compound, the “GPI (μ) inhibition at fixed concentration” value in series [2] (at 1 μM) stood at 9.2% at 1 μM. For the same compound, the “IC50 (GPI)/IC50 (MVD)” value in series [2] (ratio) is recorded as greater than 0.75.
